{
  "source": "ChEMBL document CHEMBL4622996",
  "about": "“Discovery of Vixotrigine: A Novel Use-Dependent Sodium Channel Blocker for the Treatment of Trigeminal Neuralgia” (ACS Med Chem Lett, 2020)",
  "key": {"[1]": {"assay": "Volume of distribution in steady state in monkey at 0.5 mg/kg, iv", "assay_type": "ADME, organism-based, Macaca mulatta", "settings": "rhesus monkey, in vivo, read-out: Vdss"}, "[2]": {"biological_target": "ATP-dependent translocase ABCB1 (Homo sapiens, UniProt P08183)", "sequence (P08183 whole entry)": "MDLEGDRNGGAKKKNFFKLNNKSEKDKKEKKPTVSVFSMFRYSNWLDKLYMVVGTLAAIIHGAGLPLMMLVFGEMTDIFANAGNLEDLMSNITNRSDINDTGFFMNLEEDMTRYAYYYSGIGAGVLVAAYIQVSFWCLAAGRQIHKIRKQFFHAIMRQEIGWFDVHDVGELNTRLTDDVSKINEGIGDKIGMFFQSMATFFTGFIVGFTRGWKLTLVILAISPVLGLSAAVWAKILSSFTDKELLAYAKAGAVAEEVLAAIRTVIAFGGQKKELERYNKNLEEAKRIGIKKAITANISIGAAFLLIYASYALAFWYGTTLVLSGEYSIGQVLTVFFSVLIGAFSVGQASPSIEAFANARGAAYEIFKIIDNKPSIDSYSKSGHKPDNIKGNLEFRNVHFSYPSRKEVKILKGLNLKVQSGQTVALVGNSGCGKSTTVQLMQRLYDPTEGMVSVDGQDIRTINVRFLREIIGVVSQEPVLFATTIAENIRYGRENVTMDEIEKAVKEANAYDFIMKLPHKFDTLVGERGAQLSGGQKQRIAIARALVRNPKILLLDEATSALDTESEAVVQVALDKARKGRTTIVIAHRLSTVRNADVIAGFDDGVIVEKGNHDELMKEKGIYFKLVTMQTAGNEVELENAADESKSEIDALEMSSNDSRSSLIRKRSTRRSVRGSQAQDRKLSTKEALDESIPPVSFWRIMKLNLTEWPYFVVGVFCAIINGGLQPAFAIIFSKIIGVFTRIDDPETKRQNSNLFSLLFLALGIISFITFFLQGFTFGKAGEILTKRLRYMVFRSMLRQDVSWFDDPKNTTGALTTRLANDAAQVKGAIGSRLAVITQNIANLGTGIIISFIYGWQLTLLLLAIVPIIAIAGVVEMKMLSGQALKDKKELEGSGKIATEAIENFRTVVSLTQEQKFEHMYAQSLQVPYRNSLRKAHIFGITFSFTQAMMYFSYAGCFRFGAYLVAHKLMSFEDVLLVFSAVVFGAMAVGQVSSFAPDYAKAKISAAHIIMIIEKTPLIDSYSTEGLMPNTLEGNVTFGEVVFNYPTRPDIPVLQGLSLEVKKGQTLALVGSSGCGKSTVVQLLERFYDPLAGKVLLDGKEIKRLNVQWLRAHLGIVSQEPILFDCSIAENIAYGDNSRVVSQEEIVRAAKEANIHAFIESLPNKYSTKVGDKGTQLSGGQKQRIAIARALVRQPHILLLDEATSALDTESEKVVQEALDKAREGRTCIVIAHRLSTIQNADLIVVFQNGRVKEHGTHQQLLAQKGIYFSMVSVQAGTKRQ", "assay": "Inhibition of P-glycoprotein (unknown origin) upto 100 uM"}, "Cytochrome P450 2C8": {"biological_target": "T1, Cytochrome P450 2C8 (Homo sapiens, UniProt P10632)", "T1 sequence (P10632 whole entry)": "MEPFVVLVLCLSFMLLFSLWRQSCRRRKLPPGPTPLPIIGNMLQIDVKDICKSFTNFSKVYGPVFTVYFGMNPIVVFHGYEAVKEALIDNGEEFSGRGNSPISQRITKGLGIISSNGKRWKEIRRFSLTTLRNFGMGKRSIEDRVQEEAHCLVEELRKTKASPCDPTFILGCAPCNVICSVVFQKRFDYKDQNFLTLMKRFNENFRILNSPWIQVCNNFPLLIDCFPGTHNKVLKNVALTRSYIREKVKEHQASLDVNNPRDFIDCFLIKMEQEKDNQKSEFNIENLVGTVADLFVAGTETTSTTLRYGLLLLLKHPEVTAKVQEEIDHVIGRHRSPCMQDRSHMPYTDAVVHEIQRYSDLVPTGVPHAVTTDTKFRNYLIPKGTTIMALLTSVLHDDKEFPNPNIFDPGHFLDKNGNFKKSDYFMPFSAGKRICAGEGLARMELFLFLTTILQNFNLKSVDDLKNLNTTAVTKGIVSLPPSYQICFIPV", "assay": "Inhibition of CYP2C8 (unknown origin)", "assay_type": "ADME"}, "[3]": {"assay": "Cmax in dog at 3 mg/kg, po", "assay_type": "ADME, organism-based, Canis lupus familiaris", "design": "dose 3 mg/kg, route oral", "settings": "in vivo"}, "[4]": {"biological_target": "T2, Amine oxidase [flavin-containing] A (Homo sapiens, UniProt P21397)", "T2 sequence (P21397 whole entry)": "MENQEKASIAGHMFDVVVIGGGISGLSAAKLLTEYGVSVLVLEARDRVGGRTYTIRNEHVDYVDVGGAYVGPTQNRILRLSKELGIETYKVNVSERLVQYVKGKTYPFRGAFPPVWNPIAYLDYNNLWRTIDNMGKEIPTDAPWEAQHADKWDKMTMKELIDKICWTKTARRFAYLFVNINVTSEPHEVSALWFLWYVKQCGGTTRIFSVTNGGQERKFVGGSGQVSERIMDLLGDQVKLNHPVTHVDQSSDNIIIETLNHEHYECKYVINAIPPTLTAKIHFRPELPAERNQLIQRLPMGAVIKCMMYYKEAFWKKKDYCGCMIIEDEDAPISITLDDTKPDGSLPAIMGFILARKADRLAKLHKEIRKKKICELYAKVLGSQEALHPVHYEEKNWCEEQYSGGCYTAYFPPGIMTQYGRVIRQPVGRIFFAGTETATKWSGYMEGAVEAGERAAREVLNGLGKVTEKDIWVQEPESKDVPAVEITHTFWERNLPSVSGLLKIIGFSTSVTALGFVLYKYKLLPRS", "assay": "Inhibition of MAO-A (unknown origin)"}, "[5]": {"assay": "Free plasma concentration in complete Freund's adjuvant-induced rat model at 1 mg/kg, po measured after 1 hr", "assay_type": "ADME, organism-based", "settings": "in vivo"}, "[6]": {"assay": "Half life in dog at 0.5 mg/kg, iv", "assay_type": "ADME, organism-based, Canis lupus familiaris", "settings": "in vivo"}, "[7]": {"assay": "Oral bioavailability in rat at 3 mg/kg", "assay_type": "ADME, organism-based", "settings": "in vivo"}, "Rattus norvegicus": {"system": "Rattus norvegicus", "assay": "Antiinflammatory activity in complete Freund's adjuvant-induced knee joint rat model of subchronic inflammation assessed as inhibition of CFA-induced hypersensitivity to pain at 1 mg/kg, BID", "assay_type": "functional, organism-based", "summary_of_the_method": "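CFA-induced knee joint model of subchronic inflammation; oral 1 mg/kg BID over a 5-day dosing period; reversal of hypersensitivity compared against celecoxib.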"}, "[8]": {"assay": "Volume of distribution in steady state in rat at 0.5 mg/kg, iv", "assay_type": "ADME, organism-based", "settings": "in vivo, read-out: Vdss"}, "[9]": {"assay": "Cmax in monkey at 3 mg/kg, po", "assay_type": "ADME, organism-based, Macaca mulatta", "design": "dose 3 mg/kg, route oral", "settings": "rhesus monkey, in vivo"}, "[10]": {"biological_target": "T3, Solute carrier organic anion transporter family member 1B1 (Homo sapiens, UniProt Q9Y6L6)", "T3 sequence (Q9Y6L6 whole entry)": "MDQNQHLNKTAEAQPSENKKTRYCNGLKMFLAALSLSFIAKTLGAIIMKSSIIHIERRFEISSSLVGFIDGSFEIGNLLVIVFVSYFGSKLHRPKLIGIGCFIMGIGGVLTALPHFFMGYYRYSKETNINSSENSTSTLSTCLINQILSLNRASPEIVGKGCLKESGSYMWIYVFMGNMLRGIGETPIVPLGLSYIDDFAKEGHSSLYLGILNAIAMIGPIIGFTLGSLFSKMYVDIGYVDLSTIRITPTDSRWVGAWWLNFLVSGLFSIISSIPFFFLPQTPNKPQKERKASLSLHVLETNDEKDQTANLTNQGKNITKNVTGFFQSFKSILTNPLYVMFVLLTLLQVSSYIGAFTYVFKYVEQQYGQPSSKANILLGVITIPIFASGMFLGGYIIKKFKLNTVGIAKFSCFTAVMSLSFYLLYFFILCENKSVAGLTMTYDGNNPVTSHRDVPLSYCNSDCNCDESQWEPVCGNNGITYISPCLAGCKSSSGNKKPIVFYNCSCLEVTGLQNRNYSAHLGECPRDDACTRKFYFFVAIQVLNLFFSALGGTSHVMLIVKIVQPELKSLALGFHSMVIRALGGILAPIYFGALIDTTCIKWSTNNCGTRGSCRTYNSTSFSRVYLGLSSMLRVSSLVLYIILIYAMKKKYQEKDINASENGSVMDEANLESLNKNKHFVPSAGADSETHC", "assay": "Inhibition of OATP1B1 (unknown origin) upto 100 uM"}, "[11]": {"assay": "Aqueous solubility of compound in HCl salt : water", "assay_type": "physicochemical"}, "Cytochrome P450 2B6": {"biological_target": "T4, Cytochrome P450 2B6 (Homo sapiens, UniProt P20813)", "T4 sequence (P20813 whole entry)": "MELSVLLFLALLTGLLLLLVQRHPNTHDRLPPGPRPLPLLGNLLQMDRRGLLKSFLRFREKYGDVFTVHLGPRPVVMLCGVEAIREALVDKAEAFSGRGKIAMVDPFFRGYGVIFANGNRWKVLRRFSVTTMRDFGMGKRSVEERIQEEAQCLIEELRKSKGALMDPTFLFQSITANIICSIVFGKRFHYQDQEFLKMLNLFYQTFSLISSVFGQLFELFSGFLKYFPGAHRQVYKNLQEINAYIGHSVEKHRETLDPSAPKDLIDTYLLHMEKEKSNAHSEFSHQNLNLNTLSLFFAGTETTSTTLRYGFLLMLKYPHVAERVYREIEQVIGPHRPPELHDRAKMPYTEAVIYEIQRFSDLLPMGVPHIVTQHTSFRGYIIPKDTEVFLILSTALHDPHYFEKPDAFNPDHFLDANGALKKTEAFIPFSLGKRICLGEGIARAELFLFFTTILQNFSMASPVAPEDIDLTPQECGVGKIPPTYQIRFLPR", "assay": "Inhibition of CYP2B6 (unknown origin)", "assay_type": "ADME"}, "Cytochrome P450 2C19": {"biological_target": "Cytochrome P450 2C19 (Homo sapiens, UniProt P33261)", "sequence (P33261 whole entry)": "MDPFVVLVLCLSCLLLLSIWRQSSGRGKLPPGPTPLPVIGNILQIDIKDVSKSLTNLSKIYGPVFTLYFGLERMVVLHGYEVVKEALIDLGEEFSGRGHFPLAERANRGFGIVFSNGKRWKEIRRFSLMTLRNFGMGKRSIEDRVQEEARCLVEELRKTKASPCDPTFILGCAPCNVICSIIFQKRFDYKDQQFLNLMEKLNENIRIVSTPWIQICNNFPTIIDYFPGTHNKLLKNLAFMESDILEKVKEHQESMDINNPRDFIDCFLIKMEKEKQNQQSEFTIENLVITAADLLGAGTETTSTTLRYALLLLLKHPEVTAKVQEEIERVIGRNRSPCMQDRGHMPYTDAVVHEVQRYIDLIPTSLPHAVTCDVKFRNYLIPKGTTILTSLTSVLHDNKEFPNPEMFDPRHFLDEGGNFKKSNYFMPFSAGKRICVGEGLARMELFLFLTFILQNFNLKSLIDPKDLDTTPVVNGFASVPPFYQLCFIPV", "assay": "Inhibition of CYP2C19 (unknown origin)", "assay_type": "ADME"}, "[12]": {"assay": "Total blood clearance in dog blood at 0.5 mg/kg, iv", "assay_type": "ADME, organism-based, Canis lupus familiaris"}, "[13]": {"assay": "Toxicity in rat assessed as sedation by measuring spontaneous locomotor activity at 60 mg/kg, po", "assay_type": "organism-based", "settings": "in vivo", "summary_of_the_method": "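Male rats, spontaneous locomotor activity test; oral doses 60, 100 or 300 mg/kg given 30 min before the session; plasma sampled 60 min postdose at 60 mg/kg.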"}},
  "note": "pIC50, pKi: −log10 of the molar value. The source made the active and inactive calls. No cut-off for these calls is given here.",
  "data": [
    {"smiles": "Cl.NC(=O)[C@@H]1CC[C@H](c2ccc(OCc3ccccc3F)cc2)N1", "note": "[RAXATRIGINE HYDROCHLORIDE]", "values": [
      {"measurement": "Vd", "setting": "[1]", "value": 2, "unit": "L/kg"},
      {"measurement": "inhibition (INH)", "setting": "[2]", "value": "Not Active"},
      {"measurement": "pIC50", "setting": "Cytochrome P450 2C8", "value": "< 4.00"},
      {"measurement": "Cmax", "setting": "[3]", "value": 705, "unit": "ng/mL"},
      {"measurement": "pKi", "setting": "[4]", "value": "< 5.00"},
      {"measurement": "Cp(f)", "setting": "[5]", "value": 7.8, "unit": "ng/mL"},
      {"measurement": "half-life", "setting": "[6]", "value": 2.2, "unit": "h"},
      {"measurement": "bioavailability", "setting": "[7]", "value": 43, "unit": "%"},
      {"measurement": "Activity", "setting": "Rattus norvegicus", "value": "Active"},
      {"measurement": "Vd", "setting": "[8]", "value": 2, "unit": "L/kg"},
      {"measurement": "Cmax", "setting": "[9]", "value": 730, "unit": "ng/mL"},
      {"measurement": "inhibition (INH)", "setting": "[10]", "value": "Not Active"},
      {"measurement": "solubility", "setting": "[11]", "value": 16.3, "unit": "mg/mL"},
      {"measurement": "pIC50", "setting": "Cytochrome P450 2B6", "value": 4.51},
      {"measurement": "pIC50", "setting": "Cytochrome P450 2C19", "value": 4.10},
      {"measurement": "clearance", "setting": "[12]", "value": 12, "unit": "mL/min/kg"},
      {"measurement": "Activity", "setting": "[13]", "value": "Non-Toxic"}
    ]}
  ]
}
